Results: ChEMBL document CHEMBL4219116, “Adenosine analogs bearing phosphate isosteres as human MDO1 ligands” (Bioorg Med Chem, 2018)
Active and inactive are the calls of the source. The rule behind the calls is not given here.

Columns and labels:
[1] = molecular target: T1, ADP-ribose glycohydrolase MACROD1 (Homo sapiens) (UniProt Q9BQ69); assay: Inhibition of recombinant human N-terminal His6-tagged MDO1 (58 to 325 residues) expressed in Escherichia coli Rosetta2 (DE3) at 0.8 mM using mono-biotin-ADP-ribosylated SRPK2 as substrate after 16 hrs by Western blot analysis
T1 sequence (whole entry): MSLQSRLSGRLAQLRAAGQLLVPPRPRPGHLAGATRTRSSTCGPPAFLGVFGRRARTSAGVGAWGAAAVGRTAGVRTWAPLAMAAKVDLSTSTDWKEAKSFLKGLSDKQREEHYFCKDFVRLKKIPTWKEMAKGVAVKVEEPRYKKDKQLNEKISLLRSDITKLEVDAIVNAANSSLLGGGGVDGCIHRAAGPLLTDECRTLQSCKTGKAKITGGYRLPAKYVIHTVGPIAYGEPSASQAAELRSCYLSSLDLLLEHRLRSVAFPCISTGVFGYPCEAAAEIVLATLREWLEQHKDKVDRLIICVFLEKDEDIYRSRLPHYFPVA
Method in brief: (§1)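 Substrate was SRPK2 mono-biotin-ADP-ribosylated by ARTD10. 2 μM substrate, 2 μM MDO1 and 0.8–1 mM compound were incubated 16 h in 25 mM HEPES pH 7.5, 100 mM NaCl. The reaction was stopped with Laemmli buffer at 95 °C for 5 min, then run on SDS-PAGE and blotted. Detection used streptavidin-HRP with chemiluminescence. Readout was qualitative, against SRPK2-alone and no-inhibitor controls.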

[2] = molecular target: T1, ADP-ribose glycohydrolase MACROD1 (Homo sapiens); assay: Inhibition of recombinant human N-terminal His6-tagged MDO1 (58 to 325 residues) expressed in Escherichia coli Rosetta2 (DE3) at 1 mM using mono-biotin-ADP-ribosylated SRPK2 as substrate after 16 hrs by Western blot analysis; method in brief: as §1
[3] = molecular target: T1, ADP-ribose glycohydrolase MACROD1 (Homo sapiens); assay: Inhibition of recombinant human N-terminal His6-tagged MDO1 (58 to 325 residues) expressed in Escherichia coli Rosetta2 (DE3) using mono-biotin-ADP-ribosylated SRPK2 as substrate after 16 hrs by Western blot analysis; method in brief: as §1
[4] = molecular target: T1, ADP-ribose glycohydrolase MACROD1 (Homo sapiens); assay: Binding affinity to human MDO1 assessed as change in melting temperature by DSF method
Method in brief: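 Thermal shift read-out: a hydrophobic reporter dye binds the exposed protein core as the protein denatures with rising temperature. ΔTm is taken as the stabilization by ligand.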

[5] = molecular target: T2, ADP-ribose glycohydrolase MACROD2 (Homo sapiens) (UniProt A1Z1Q3); assay: Inhibition of recombinant MDO2 (7 to 243 residues) (unknown origin) expressed in Escherichia coli Rosetta2 (DE3) at 6.6 mM using mono-ADP-ribosylated SRPK2 as substrate after 1 hr 20 mins by Alphascreen assay
T2 sequence (whole entry): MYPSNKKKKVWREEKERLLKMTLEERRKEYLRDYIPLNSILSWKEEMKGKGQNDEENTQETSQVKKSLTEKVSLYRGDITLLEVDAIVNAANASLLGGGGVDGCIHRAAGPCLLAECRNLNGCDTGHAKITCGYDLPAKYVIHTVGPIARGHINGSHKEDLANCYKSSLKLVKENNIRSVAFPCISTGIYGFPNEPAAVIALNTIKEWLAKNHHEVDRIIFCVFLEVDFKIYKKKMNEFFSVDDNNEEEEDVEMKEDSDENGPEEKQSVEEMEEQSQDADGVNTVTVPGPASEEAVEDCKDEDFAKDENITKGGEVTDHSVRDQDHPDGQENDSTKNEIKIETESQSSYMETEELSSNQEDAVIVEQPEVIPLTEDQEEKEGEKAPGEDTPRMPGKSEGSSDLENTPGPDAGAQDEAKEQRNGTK
Method in brief: (§2)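 AlphaScreen hydrolysis assay run in quadruplicate, with compound from 6.6 mM to 0.66 μM in half-log dilutions. MDO1 or MDO2 (800 nM final) was added, then mono-ADP-ribosylated SRPK2 (50 nM final), and incubated 1 h 20 min at room temperature. Acceptor/donor beads (5 μg/ml final) were added for 3 h in the dark before reading luminescence.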

[6] = molecular target: T1, ADP-ribose glycohydrolase MACROD1 (Homo sapiens); assay: Inhibition of recombinant human N-terminal His6-tagged MDO1 (58 to 325 residues) expressed in Escherichia coli Rosetta2 (DE3) at 6.6 mM using mono-ADP-ribosylated SRPK2 as substrate after 1 hr 20 mins by Alphascreen assay; method in brief: as §2
[7] = molecular target: T3, ADP-ribose glycohydrolase MACROD1 (Homo sapiens, UniProt Q9BQ69); assay: Binding affinity to human MDO1 by ITC
T3 sequence (Q9BQ69 whole entry): T1 sequence (whole entry)

Row | SMILES | inhibition [1] | inhibition [2] | also measured
1 | Nc1ncnc2c1ncn2[C@@H]1O[C@H](CNc2c(NCc3ccc(F)cc3)c(=O)c2=O)[C@@H](O)[C@H]1O | inactive | – | –
2 | CCCCNc1c(NC[C@H]2O[C@@H](n3cnc4c(N)ncnc43)[C@H](O)[C@@H]2O)c(=O)c1=O | inactive | – | –
3 | Nc1ncnc2c1ncn2[C@@H]1O[C@H](CNc2c(NCc3ccccc3)c(=O)c2=O)[C@@H](O)[C@H]1O | – | inactive | –
4 | Nc1ncnc2c1ncn2C1OC(CNC(=O)CSc2nnnn2-c2ccccc2)[C@@H](O)[C@H]1O (single isomer, unassigned) | – | inactive | –
5 | Nc1ncnc2c1ncn2[C@@H]1O[C@H](COP(=O)(O)OP(=O)(O)O)[C@@H](O)[C@H]1O | – | – | inhibition [3]: inactive; ΔTm [4]: < 1 °C
6 | Cc1ccc(CNc2c(NC[C@H]3O[C@@H](n4cnc5c(N)ncnc54)[C@H](O)[C@@H]3O)c(=O)c2=O)cc1 | – | Active | inhibition [5]: inactive; inhibition [6]: inactive
7 | Nc1ncnc2c1ncn2[C@@H]1O[C@H](COP(=O)(O)O)[C@@H](O)[C@H]1O | – | – | inhibition [3]: inactive; ΔTm [4]: < 1 °C
8 | Nc1ncnc2c1ncn2C1OC(CNC(=O)[C@H](CO)NC(=O)OCC2c3ccccc3-c3ccccc32)[C@@H](O)C1O (single isomer, unassigned) | Active | – | inhibition [5]: inactive; inhibition [6]: inactive
9 | COc1ccc(CNc2c(NC[C@H]3O[C@@H](n4cnc5c(N)ncnc54)[C@H](O)[C@@H]3O)c(=O)c2=O)cc1 | – | inactive | –
10 | Nc1ncnc2c1ncn2[C@@H]1O[C@H](CNc2c(Nc3cccc([N+](=O)[O-])c3)c(=O)c2=O)[C@@H](O)[C@H]1O | inactive | – | –
11 | Nc1ncnc2c1ncn2[C@@H]1O[C@H](CNc2c(Nc3cccc(O)c3)c(=O)c2=O)[C@@H](O)[C@H]1O | inactive | – | –
12 | Nc1ncnc2c1ncn2C1OC(CNC(=O)Cc2nnn[nH]2)[C@@H](O)[C@H]1O (single isomer, unassigned) | – | inactive | –
13 | Nc1ncnc2c1ncn2[C@@H]1O[C@H](COP(=O)(O)OP(=O)(O)OC[C@@H]2O[C@H](O)[C@@H](O)[C@H]2O)[C@@H](O)[C@H]1O | – | – | inhibition [3]: Active; Kd [7]: 900 nM; ΔTm [4]: 5 °C
14 | Nc1ncnc2c1ncn2C1OC(CNC(=O)[C@H](CC(=O)O)NC(=O)OCC2c3ccccc3-c3ccccc32)[C@@H](O)C1O (single isomer, unassigned) | – | inactive | –
15 | Nc1ncnc2c1ncn2C1OC(CNC(=O)[C@@H](N)CO)[C@@H](O)C1O (single isomer, unassigned) | – | inactive | –
